In PMC9942236 (Science translational medicine, 2023):
pEC50: −log10 of the molar value.

Key:
[1] = test system: HA-Ras cells; assay: Cell viability of transformed astrocytes expressing HRAS G12V; format: cell-based, human; conditions: read-out: EC50 (cell viability), 1% serum, 96h
Procedure, shortened: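 Human astrocytes immortalized with E6/E7/hTERT and transformed by HRAS G12V expression were treated with test compound in 1% serum for 96 h, then viability was measured. At least three independent biological replicates; experiments repeated at least three times; mean ± SD.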

[2] = test system: M120; assay: Short-term cell viability of recurrent GSC line M120; format: cell-based, human; conditions: YTX-7739 at 10 μM, TMZ 50–100μM
[3] = test system: 83 GSC orthotopic brain tumors; assay: Orthotopic 83 GSC mouse model: tumor growth and survival; format: in vivo; conditions: 83-bearing mice; YTX-7739 30mg/kg, TMZ 10mg/kg, IP
[4] = test system: MGG8 orthotopic brain tumors; assay: Orthotopic MGG8 GSC mouse model: tumor growth and survival; format: in vivo; conditions: MGG8-bearing mice; YTX-7739 30 mg/kg, TMZ 5mg/kg, IP
Procedure, shortened: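 Fluc-expressing MGG8 GSCs (1–5 × 10⁴) implanted into left forebrain of male/female athymic nude mice; treatment began once tumors bioluminescence-detected (D-luciferin 150 mg/kg IP). Groups (n=8): vehicle (0.5% methylcellulose + 0.2% Tween80 in saline), test compound 30 mg/kg, TMZ 5 mg/kg (in 5% dextrose), or combination, IP. Tumor growth by bioluminescence; Kaplan-Meier survival, two-sided log-rank test; study ended at six months.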

| Structure (SMILES) | pEC50 [1] | short-term cell viability [2] | median survival [3] | tumor growth [3] | survival [4] | survival percentage at six months after tumor implantation [4] |
| --- | --- | --- | --- | --- | --- | --- |
| Cc1nnc(-c2ccc(N3CCC(Oc4cc(F)ccc4Cl)CC3)nn2)o1 [CAY10566] | 7.73 |  |  |  |  |  |
| Cn1nnc2c(C(N)=O)ncn2c1=O [TMZ, Temozolomide] |  | ineffective | 32 days | initially delayed tumor growth | 106.5 days | 25% |
